Drawing on ChEMBL document CHEMBL1130100, “Stabilized analogs of thymopentin. 3. Evaluation of ketomethylene pseudopeptides for antiarthritic properties” (1997), this text covers No. of mice and Paw swelling for five molecules.

What all share (format): functional
Experiment [1] relates to Mus musculus. The experiment in a line: On set and incidence of arthritis in the Mouse Type II collagen model at 0.5 dose mg/kg on day 37,expressed as number of mice treated out of 12 tested. Put shortly:
(§1)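 DBA/1 Lac mice sensitized with bovine type II collagen (100 μg) in Freund's complete adjuvant, ip boost (100 μg) on day 21. Freshly dissolved compound in sterile saline was given iv every second day, day 19 through day 40, groups of 12. A mouse was scored arthritic if erythema or edema was present on any digit, paw or appendage. Incidence reported as number positive of 12.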

Experiment [2] has as its system Mus musculus. Nature of the experiment: On set and incidence of arthritis in the Mouse Type II collagen model at 0.5 dose mg/kg on day 44, expressed as number of mice treated out of 12 tested. The method, boiled down:
as §1

The subject of experiment [3] is Rattus norvegicus. The experiment in a line: extent of paw swelling following treatment with the compound in the rat adjuvant arthritis model observed on day 16 at 0.050 mg/kg dose. The following applies: dose 0.05 mg/kg. Put shortly: (§2)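 Rat adjuvant arthritis with iv dosing every second day, starting 2 days before the adjuvant/antigen challenge. Initial doses ranged 0.05 to 0.50 mg/kg, eight rats per dose. Each hind paw was measured by caliper. Swelling minus age-matched normal paw, expressed as % of untreated animals.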

Experiment [4] relates to Rattus norvegicus. Nature of the experiment: extent of paw swelling following treatment with the compound in the rat adjuvant arthritis model observed on day 19 at 0.050 mg/kg dose. As to conditions: dose 0.05 mg/kg. Put shortly:
as §2

For experiment [5], the system named is Mus musculus. The experiment in a line: On set and incidence of arthritis in the Mouse Type II collagen model at 0.5 dose mg/kg on day 40, expressed as number of mice treated out of 12 tested. Put shortly:
as §1

The test system of experiment [6] is Mus musculus. Nature of the experiment: On set and incidence of arthritis in the Mouse Type II collagen model following 0.5 mg/kg on day 30. Put shortly:
as §1

Experiment [7] relates to Mus musculus. The experiment in a line: Extent of paw swelling after treatment with thymopentin-5 (TP-5) compound in the Mouse Type II collagen arthritis at 1 mg/kg on day 30. The method, boiled down:
(§3)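 DBA/1 Lac mice immunized with bovine type II collagen (100 μg) in Freund's complete adjuvant at four to six back sites, then boosted ip (100 μg) on day 21. Dosing was iv in sterile saline every second day from day 19 through day 40, 12 mice per dose. Each hind paw was measured by caliper. Result given as % of untreated swelling after subtracting age-matched normal paw.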

The test system of experiment [8] is Rattus norvegicus. Nature of the experiment: extent of paw swelling following treatment with the compound in the rat adjuvant arthritis model observed on day 12 at 0.050 mg/kg dose. The following applies: dose 0.05 mg/kg. The method, boiled down:
as §2

Experiment [9] has as its system Mus musculus. Nature of the experiment: On set and incidence of arthritis in the Mouse Type II collagen model at 0.5 dose mg/kg on day 40, expressed as ratio of number treated to that of control. Put shortly: as §1
For experiment [10], the system named is Mus musculus. Nature of the experiment: On set and incidence of arthritis in the Mouse Type II collagen model at 0.5 dose mg/kg on day 37, expressed as ratio of number treated to that of control. The method, boiled down: as §1
In experiment [11] the test system is Mus musculus. The experiment in a line: (§4) Extent of paw swelling after treatment with thymopentin-5 (TP-5) compound in the Mouse Type II collagen arthritis at a dosage of 1.0 mg/kg on day 44. The method, boiled down: as §3
Experiment [12] relates to Mus musculus. The description is as §4. The method, boiled down: as §3
This is another data set of the same source.

The test system of experiment [13] is Mus musculus. Nature of the experiment: On set and incidence of arthritis in the Mouse Type II collagen model at 0.5 dose mg/kg on day 44, expressed as ratio of number treated to that of control. The method, boiled down:
as §1

In experiment [14] the test system is Rattus norvegicus. Nature of the experiment: extent of paw swelling following treatment with the compound in the rat adjuvant arthritis model observed on day 16 at 0.075 mg/kg dose. The method, boiled down:
as §2

Experiment [15] relates to Rattus norvegicus. Nature of the experiment: extent of paw swelling following treatment with the compound in the rat adjuvant arthritis model observed on day 12 at 0.075 mg/kg dose. The method, boiled down: as §2
The test system of experiment [16] is Rattus norvegicus. The experiment in a line: extent of paw swelling following treatment with the compound in the rat adjuvant arthritis model observed on day 19 at 0.075 mg/kg dose. Put shortly: as §2
Experiment [17] has as its system Rattus norvegicus. Nature of the experiment: extent of paw swelling following treatment with the compound in the rat adjuvant arthritis model observed on day 19 at 0.50 mg/kg dose. The following applies: dose 0.5 mg/kg. The method, boiled down: as §2
Experiment [18] has as its system Rattus norvegicus. The experiment in a line: extent of paw swelling following treatment with the compound in the rat adjuvant arthritis model observed on day 16 at 0.50 mg/kg dose. The following applies: dose 0.5 mg/kg. The method, boiled down: as §2
Experiment [19] relates to Mus musculus. Nature of the experiment: Extent of paw swelling after treatment with thymopentin-5 (TP-5) compound in the Mouse Type II collagen arthritis at a dosage of 0.03 mg/kg on day 30. Put shortly:
as §3

The test system of experiment [20] is Rattus norvegicus. The experiment in a line: extent of paw swelling following treatment with the compound in the rat adjuvant arthritis model observed on day 12 at 0.50 mg/kg dose. The following applies: dose 0.5 mg/kg. Put shortly:
as §2

In experiment [21] the test system is Rattus norvegicus. Nature of the experiment: extent of paw swelling following treatment with the compound in the rat adjuvant arthritis model observed on day 12 at 0.05 mg/kg dose. Put shortly: as §2
The subject of experiment [22] is Rattus norvegicus. The experiment in a line: extent of paw swelling following treatment with the compound in the rat adjuvant arthritis model observed on day 16 at 0.05 mg/kg dose. Put shortly: as §2
The subject of experiment [23] is Rattus norvegicus. The experiment in a line: extent of paw swelling following treatment with the compound in the rat adjuvant arthritis model observed on day 19 at 0.05 mg/kg dose. The method, boiled down:
as §2

Where “and” joins values, the source holds several entries; their conditions need not be identical. Identical values can stand only once.

With `CCCCC(NC(=O)[C@H](CCCN=C(N)N)NC(C)=O)C(=O)N[C@@H](CC(=O)O)C(=O)NC(C(=O)C[C@@H](Cc1ccccc1)C(=O)O)C(C)C` (stereo not given in full), the No. of mice amounted to 11 in the experiment on Mus musculus [1], 12 in the experiment on Mus musculus [2], 11 in the experiment on Mus musculus [5] and 8 in the experiment on Mus musculus [6]. The Paw swelling in the experiment with Rattus norvegicus [3] is given as 100%; in the experiment with Rattus norvegicus [4], 100%; in the experiment with Mus musculus [7], 100%; in the experiment on Rattus norvegicus [8], 0%.
As for `CCCCC(CC(=O)[C@@H](N)CCCN=C(N)N)C(=O)N[C@@H](CC(=O)O)C(=O)NC(C(=O)C[C@H](C(=O)O)C(C)C)C(C)C` (stereo in doubt; 1h-A), the No. of mice is 10 in the experiment on Mus musculus [9], 10 in the experiment on Mus musculus [10], 7 in the experiment with Mus musculus [6] (0.5 mg/kg) and 10 in the experiment with Mus musculus [13]. In addition, the Paw swelling in the experiment with Mus musculus [11] is 63%; in the experiment with Mus musculus [12], 95% and 75% and 63%.
In the case of `CCCCC(CC(=O)[C@@H](N)CCCN=C(N)N)C(=O)N[C@@H](CC(=O)O)C(=O)NC(C(=O)C[C@H](C(=O)O)C(C)C)C(C)C` (stereo in doubt; 1h-B), the No. of mice with Mus musculus [10] was 7; in the experiment with Mus musculus [6] (0.5 mg/kg), 6; in the experiment on Mus musculus [13], 9. In addition, the Paw swelling in the experiment on Rattus norvegicus [14] worked out at 100%; with Rattus norvegicus [15], 0%; in the experiment with Rattus norvegicus [16], 70%.
Consider `CC(C)[C@H](CC(=O)[C@H](CC(=O)O)NC(=O)[C@H](CCCCN)NC(=O)[C@@H](N)CCCN=C(N)N)C(=O)N[C@@H](Cc1ccccc1)C(=O)O` (stereo in doubt; 3a-A), for which the Paw swelling in the experiment with Rattus norvegicus [17] was 39%; in the experiment on Rattus norvegicus [18] it was 100%; with Mus musculus [19], 30% and 70% and 73%; in the experiment on Rattus norvegicus [20], 0%. Moreover, the results for the No. of mice in the experiment with Mus musculus [10], with Mus musculus [6] and in the experiment with Mus musculus [13] were 8, 5 and 9, respectively.
Take `CCCC[C@@H](C(=O)N[C@@H](CC(=O)O)C(=O)N[C@H](C(=O)C[C@H](C(=O)O)C(C)C)C(C)C)N(C)C(=O)[C@@H](N)CCCN=C(N)N` (stereo in doubt; 1m-B): the No. of mice turned out to be 11 in the experiment with Mus musculus [9], 11 with Mus musculus [10], 8 in the experiment on Mus musculus [6] (0.5 mg/kg) and 12 with Mus musculus [13]. Also, the Paw swelling worked out at 0% in the experiment with Rattus norvegicus [21], 100% in the experiment on Rattus norvegicus [22], 100% with Mus musculus [7] (1 mg/kg) and 100% in the experiment with Rattus norvegicus [23].
